# Screening data as filed in PubChem BioAssay.
# This is a sample that favours compounds with a hit; in the whole collection about 1% have one here.
# Yeast tox: yeast growth toxicity, wild-type and mutant, primary screen, cytotoxicity control for eIF2B function restoration project, wild-type and eIF2Bepsilon R284H mutant, A595. S. cerevisiae wild-type growth, A595 turbidity, 16 h. growth inhibition, % at 25 µM (by protocol). 30,000 tested, 0.3% active;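 active means mutant and wild-type yeast strains alike exhibit over 30% growth inhibition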
#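 Test system: Wild-type and eIF2Bepsilon-R284H mutant S. cerevisiae, screened separately | Dosing: Single 25 µM compound dose in 0.2% DMSO | Schedule: 16 h compound exposure during growth at 30 °C | Detection: A595 turbidity | Evaluation: Growth inhibition (%) versus cell controls and blanks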
# eIF2B yeast act: GCN4-lacZ reporter reduction in eIF2B-epsilon mutant yeast, primary screen, S. cerevisiae, eIF2B-epsilon R284H, Beta-Glo luminescence; inhibition, % at 25 µM (by protocol); 27,000 tested, 0.91% active;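 active means mutant luminescence inhibited past about 50% while wild type luminescence and mutant growth stay under set limits, limit read from the data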
#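 Material: yeast eIF2B-epsilon R284H mutant carrying GCN4–beta-galactosidase fusion. Medium: YPD yeast growth medium. Incubation: 16 h growth with compound at 30 °C, 90 min Beta-Glo step. Signal: Beta-Glo luminescence plus absorbance at 595 nm. Evaluation: % inhibition of reporter signal and growth versus controls. Doses: 25 µM single dose.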
# Hits are given with their value; i = inactive; nt = no result shown.
SMILES,Yeast tox,eIF2B yeast act
CCOc1ccc(-c2[nH]ncc2Oc2cccc(OC)c2)c(O)c1,i,i
COc1cccc(C2/C(=C(\O)c3ccc(OC)c(OC)c3)C(=O)C(=O)N2c2cc(C)on2)c1 (stereo not drawn),i,i
COc1ccc(S(=O)(=O)Nc2ccc(C)cc2)cc1OC,i,i
COc1ccc(S(=O)(=O)N2CCCCC2C(=O)O)cc1 (stereo not drawn),i,i
Cc1cc(N2CCOCC2)n2ncc(-c3ccccc3)c2n1,i,i
CN(C)CCN1C(=O)C(O)=C(C(=O)c2ccco2)C1c1ccccc1F (stereo not drawn),i,63
CCOC(=O)c1ccc(NS(=O)(=O)CC)cc1,i,nt
c1cnc(SCCOc2ccc3c(c2)CCC3)nc1,i,nt
COc1ccc(-c2cc3nc(C)cc(N)n3n2)cc1,i,82
Cc1cc(-c2nn3c(-c4ccccc4)nnc3s2)c2ccccc2n1,i,i
Cc1cc(C)cc(NS(=O)(=O)c2ccc3[nH]c(=O)[nH]c3c2)c1,i,52
Clc1ccc(Cl)c(-c2ccc(/C=N/c3ncn[nH]3)o2)c1,i,i
Cc1nn(C)c(C)c1NC(=O)CCCSc1nc(-c2ccco2)cc(C(F)(F)F)n1,i,i
N#Cc1cc2sc3nnc(-c4ccncc4)n3c2cc1C#N,i,i
CCOC(=O)COc1ccc(S(=O)(=O)N2CCN(C(=O)OCC)CC2)cc1,i,i
O=C(Nc1ccccc1C(=O)N1CCN(Cc2ccccc2)CC1)c1ccccn1,i,i
CC1(C)CC(=O)c2cn3nc(C(F)(F)F)nc3nc2C1,i,i
CCOC(=O)CC(=O)CSc1nc(-c2cccnc2)cc(C)c1C#N,i,i
COc1ccc(C(=O)Nc2nnc(-c3ccccc3)o2)cc1OC,i,i
CCOc1ccccc1-c1nc(SCC(=O)O)n[nH]1,i,i
CC(=O)Nc1ccc(C(=O)N2CCN(C(=O)c3ccco3)CC2)cc1,i,i
Cc1ccc(Nc2cc(C)nn2-c2nc(C)cc(=O)[nH]2)cc1,78,i
CCOC(=O)N1CCN(C(=O)CCc2ccc(S(=O)(=O)NCCc3ccccc3)cc2)CC1,i,i
COC1(OC)C(/C=C/c2ccc(Cl)cc2)C(C#N)(C#N)C1(OC)OC (stereo not drawn),i,i
NC(=S)N/N=C/c1ccc(-c2ccc(Cl)c(Cl)c2)o1,30,i
SMILES,Yeast tox,eIF2B yeast act
COC(=O)c1cccc(NC(=O)Cc2ccc(OC)cc2)c1C,i,i
COc1ccc(OC)c(NC(=O)Nc2ccc(Cl)cc2)c1,i,nt
CCOC(=O)c1c(NC(=O)CSc2nc3c(c(=O)n(C)c(=O)n3C)n2CC)sc(C)c1C,i,i
Cn1c(=O)[nH]c(=O)c2c1nc(Br)n2Cc1ccccc1Cl,i,i
CCOC(=O)c1cc(S(=O)(=O)N2CCN(C(=O)OCC)CC2)cn1C,i,67
O=C(CCN1CCN(C(=O)c2ccco2)CC1)Nc1ccc(F)cc1,i,69
N#Cc1c(/N=C/c2cccs2)sc2c1CCC2,i,i
CCOC(=O)C1=C(c2ccccc2)N=C2SCC(=O)N2C1c1ccc(OC)c(OC)c1 (stereo not drawn),i,i
O=c1ccc(Cc2ccccn2)n[nH]1,i,i
Cn1c(=O)c(=O)n(C)c2cc(S(=O)(=O)N3CCCCCC3)ccc21,i,58
COc1ccc(Cl)cc1NC(=O)C(=O)NC1CCCCCC1,i,i
COc1ccc(OC)c(N/C(C)=C/C(=O)c2ccc(C)o2)c1,i,56
CC(C)NC(=O)CCNS(=O)(=O)c1ccc(Br)cc1,i,83
CCc1nc2scc(-c3cccs3)c2c(=O)o1,i,i
CCOC(=O)CC(=O)CSc1nc(C)cc(-c2cccnc2)c1C#N,i,55
CCCC(=O)Nc1sc(C(=O)OC)c(C)c1C(N)=O,i,58
Cc1ccc(S(=O)(=O)Oc2ccc(C(c3c(C)[nH][nH]c3=O)c3c(C)[nH][nH]c3=O)cc2)cc1,i,i
Cc1ccc(S(=O)(=O)NCCC(=O)O)cc1,i,i
COc1ccc(C(=O)OC(COc2ccccc2)Cn2ccnc2)cc1 (stereo not drawn),68,i
Cc1ccc(OCC(O)CNS(=O)(=O)c2ccccc2C(=O)N2CCCCC2)cc1 (stereo not drawn),nt,i
COc1ccc(S(=O)(=O)N2CCCCC2C(=O)O)cc1OC (stereo not drawn),i,50
O=C(c1cncc(Br)c1)N1CCc2ccccc2C1,i,i
O=C(COC(=O)c1ccc(=O)n(Cc2ccccc2)n1)Nc1ccc2c(c1)OCCO2,i,i
O=C(CSc1nc2cc3ccccc3cc2[nH]1)Nc1ccc(F)cc1,i,nt
COc1ccc(-n2nnnc2Sc2ccc(S(=O)(=O)N3CCOCC3)cn2)cc1,i,i
SMILES,Yeast tox,eIF2B yeast act
COc1ccc(S(=O)(=O)N2CCC(C(=O)Nc3ccc4c(c3)OCCO4)CC2)cc1OC,i,i
CCCC1COC(Cn2cncn2)(c2ccc(C)cc2)O1 (stereo not drawn),93,i
Cc1ccc(NS(=O)(=O)N(C)C)cc1,i,i
Cc1cccc(N2C(=O)C3C4C=CC(C4)C3C2=O)c1 (stereo not drawn),i,57
N#Cc1c(/N=C/c2cc(Br)cs2)sc2c1CCC2,i,60
Cc1cc(C)n(C(=O)c2ccc(S(=O)(=O)N3CCOCC3)cc2)n1,i,i
CCOC(=O)c1c(NC(=O)CN(C)C)sc(C(=O)N(CC)CC)c1C,i,i
CCC(C)(C(=O)NC1CCCC1)N(C(=O)c1ccccn1)c1ccc(C)cc1 (stereo not drawn),i,nt
COC(=O)c1nn(-c2ccc3c(c2)OCO3)cc1O,i,i
COc1ccccc1-n1nc(C(=O)Nc2ccc3c(c2)OCO3)c2ccccc2c1=O,i,50
Cc1cc(OCC(=O)N2CCOCC2)cc2oc(=O)c3ccccc3c12,nt,i
CCOc1ccc(-c2cnc(SCC(N)=O)nc2N)cc1,i,nt
c1ccc(CN2CCN(c3nc(N4CCOCC4)c4ccccc4n3)CC2)cc1,i,i
CCOc1cc(S(=O)(=O)N2CCCCC2)ccc1F,i,i
O=C(COC(=O)c1ccc(Br)o1)NCc1ccco1,i,nt
COC(=O)c1ccc(NS(=O)(=O)N(C)C)cc1,i,60
Cn1c(=O)[nH]c(=O)c2c1nc(SCC(O)CO)n2Cc1ccccc1Cl (stereo not drawn),i,61
CCCCNS(=O)(=O)C1CCS(=O)(=O)C1 (stereo not drawn),i,nt
CC(=O)c1ccc(NC(=O)c2noc3c2CCCCC3)cc1,i,69
O=C(NC1CCCC1)C(c1ccccc1)N(Cc1ccco1)C(=O)Cc1cccs1 (stereo not drawn),i,57
COc1ccc(N(CC(=O)NCC2CCCO2)C(=O)CCC(=O)Nc2nccs2)cc1 (stereo not drawn),i,nt
COc1ccc(C2N(S(=O)(=O)c3ccc(C)cc3)CCN2S(=O)(=O)c2ccc(C)cc2)cc1,i,i
COc1ccc(OCCOC(=O)c2ccc(-n3cnnn3)cc2)cc1,i,i
O=C(CSc1nnc(C2CC2)n1-c1ccccc1)Nc1ccc(N2CCOCC2)cc1,i,i
